For this assay, the target named is AmpC (Escherichia coli) (UniProt Q83TT7). The assay is described as follows: Inhibition of Escherichia coli AmpC assessed as induction of protein unfolding measured by trypsin mediated degradation of compound-AmpC enzyme complex at 250 uM after 15 mins by gel electrophoresis. The gist of the method:
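AmpC β-lactamase (0.5 μM) in 50 mM KPi, pH 7.0, with or without aggregator at 250 μM (1% DMSO final). Trypsin (0.01 or 0.025 mg/mL) added after 5 min. Digestion ran at room temperature for 0 min to 4 h. Samples were boiled 2 min in DTT-containing loading buffer, run on SDS-PAGE, and the β-lactamase band was scored against compound-free enzyme.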

The source made the active and inactive calls. The calls are words filed in the database; no cut-off is given here.

Chain of AmpC (Escherichia coli) (Q83TT7 as listed by the source): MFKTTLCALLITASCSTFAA

`COC(=O)C1=C(C)NC(C)=C(C(=O)OCCN(C)Cc2ccccc2)C1c1cccc([N+](=O)[O-])c1` (stereo unspecified): the result was Active.

The values are drawn from ChEMBL document CHEMBL1153954, “Promiscuous aggregate-based inhibitors promote enzyme unfolding” (J Med Chem, 2009).
